# Bioassay records: PubChem BioAssay, several laboratories
# SR-BI uptake up – SR-BI HDL lipid transfer activation; CHO ldlA[mSR-BI] cells, DiI-HDL uptake fluorescence, 3 h; 100 = double the neutral-control signal; activation, % at 12.5 µM; hit rate 0.096% among 320,000;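 active = mean replicate activation of at least 60% and every replicate at or above 60%; inconclusive = mean or all-replicate condition met, but not both; inactive = mean below 60% and not all replicates reaching 60%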
#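 Test system: SR-BI-overexpressing, LDLR-lacking CHO cells. Measured by: DiI fluorescence, bottom read. Medium: Ham's F12 with 0.5% BSA, HEPES 25 mM, pH 7.4. Timing: 3 h uptake period with compound, 37 °C.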
# SR-BI DiI inh – mouse SR-BI HDL lipid transfer inhibition; Q61009; ldlA[mSR-BI] CHO cells, DiI-HDL uptake fluorescence, 3 h; inhibition, % at 12.5 µM; hit rate 0.96% among 320,000;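 active = mean replicate inhibition of at least 70% and a set share of replicates each scoring 70 or more; inconclusive = meets just one of the two criteria; inactive = fails both criteria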
# Target sequence (Q61009 whole entry, looked up): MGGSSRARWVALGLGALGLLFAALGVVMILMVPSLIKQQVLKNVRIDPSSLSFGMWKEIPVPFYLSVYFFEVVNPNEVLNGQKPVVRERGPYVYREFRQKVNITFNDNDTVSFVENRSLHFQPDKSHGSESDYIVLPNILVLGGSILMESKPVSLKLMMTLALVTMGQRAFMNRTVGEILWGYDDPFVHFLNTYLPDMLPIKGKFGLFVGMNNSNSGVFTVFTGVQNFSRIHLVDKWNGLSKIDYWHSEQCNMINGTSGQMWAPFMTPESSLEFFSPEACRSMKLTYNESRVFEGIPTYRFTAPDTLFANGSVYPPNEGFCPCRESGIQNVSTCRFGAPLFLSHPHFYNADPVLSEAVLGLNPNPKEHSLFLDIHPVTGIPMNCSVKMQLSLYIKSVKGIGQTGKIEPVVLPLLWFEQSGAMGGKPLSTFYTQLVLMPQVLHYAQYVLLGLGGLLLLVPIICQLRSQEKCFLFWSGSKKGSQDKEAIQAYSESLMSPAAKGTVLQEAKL
# MIN6 prolif-1 – inducers of beta-cell replication in MIN6 cells; MIN6 cells proliferation, ATPlite luminescence, 48 h; cells starved in 0.2% serum; 100% = growth in 10% serum; proliferation, % at 10 µM; hit rate 0.29% among 330,000; AID 2380;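 active = compounds whose signal lies at least 3.5 SD above the mean of all wells on their plate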
# Calb FLC – affects C. albicans growth with fluconazole; hit rate 0.57% among 300,000; growth inhibition, % (concentration not given with the values); C. albicans CaCi-2 + fluconazole, Alamar Blue growth, 48 h; AID 1979;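 active = growth inhibition above about 58% in most replicates, limit read from the data, passing the limit was not always enough; inconclusive = exactly half the replicates above a set limit; inactive = most replicates below a set limit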;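 also: all wells also contain fluconazole at 8 µg/ml as a sub-toxic cotreatment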
# Ins promoter up – MIN6 insulin promoter up-regulation; z-score at 5 µM; MIN6 insulin promoter-GFP reporter, high-content imaging; hits give high values; hit rate 0.3% among 190,000; AID 1625;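 active = z-score above 3 at 5 µM with at least 500 cells counted in the well; inconclusive = wells under 500 cells, flagged as cytotoxic or low count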
# HTR2A ag – agonists of mouse serotonin 5-HT2A receptor (HTR2A) | P35363 | CHO-K1 mHTR2A beta-arrestin complementation, luminescence; percent of 30 µM serotonin response | activation, % at 7.6 µM | hit rate 0.66% among 360,000;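 active = activation above a run cutoff, the mean activation of all tested compounds plus 3 SD, cut at about 14% in these data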
# MIN6 prolif-2 – MIN6 beta-cell replication induction, confirmed | shares compounds with MIN6 prolif-1 | MIN6 beta-cell proliferation, ATPlite luminescence, 48 h; cells kept in 0.2% serum; scaled between 0.2% and 10% serum | proliferation increase, % at 50 µM | 920 tested, under 10 active;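 active = proliferation increase above 40% at any of the four tested concentrations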
# Hits are given with their value; n = inactive; u = inconclusive; x = no result shown. The list is not random: actives were taken first. Their share in the collection is about 2.4%.
SMILES,SR-BI uptake up,SR-BI DiI inh,MIN6 prolif-1,Calb FLC,Ins promoter up,HTR2A ag,MIN6 prolif-2
COc1ccccc1NC(=O)/C(C#N)=C/c1c(C)nn(-c2ccc(F)cc2)c1Cl,n,n,n,n,n,n,x
CC(=O)c1sc(N/N=C\c2ccc(N(C)C)cc2)nc1C,n,n,6.6,n,x,n,n
CC(C)c1ccc(O)c(NC(=S)NC(=O)c2ccc3c(c2)OCO3)c1,n,n,n,n,x,n,x
O=C(N/N=C/c1ccncc1)c1nc(-c2ccccc2)n2c1CCCCC2,n,n,8.3,n,n,n,n
CCOc1cc(/C=N/NC(=O)c2c(-c3ccccc3)noc2C)ccc1O,n,n,n,n,n,n,x
O=C1CSC(c2ccccc2)N1CCc1ccccc1 (stereo not given),n,n,7.5,n,x,n,n
Nc1ccc[n+](Cc2ccccn2)c1,n,n,4.9,n,n,n,n
COc1ccccc1NC(=O)C1CCCN(c2nc(C)cc(C)n2)C1 (stereo not given),n,n,7.5,n,x,n,n
COc1ccccc1C(=O)Nc1ccc2c(c1)nc(CN1CCCCC1)n2C,n,n,n,n,n,n,x
Cc1nn(-c2ccccc2)c(C)c1C(=O)N1CCN(S(=O)(=O)c2ccccc2)CC1,n,n,11.5,x,x,n,n
CCOC(=O)C1=C(C)NC(=S)NC1c1ccc(OCC(=O)N2CCCCCC2)c(OC)c1 (stereo not given),n,u,n,n,x,n,x
C=CCN1C(=O)C(CC(=O)Nc2ccc(OCCC)cc2)N(CCCN2CCN(Cc3ccccc3)CC2)C1=S (stereo not given),n,n,n,n,n,n,x
CCN(C(=O)CSc1ncccn1)c1c(N)n(Cc2ccccc2)c(=O)[nH]c1=O,n,n,16,x,x,n,n
CCOC(=O)c1c(S(=O)(=O)NCCc2ccccc2)c(C)n(C)c1C,n,n,12,n,x,n,n
CC(NC(=O)CN1C(=O)NC2(CCCCCCC2)C1=O)c1ccccc1 (stereo not given),n,n,9.5,x,x,n,n
COc1cc(NC(C)=O)ccc1-c1cc2ccccc2oc1=O,n,n,n,n,n,n,x
CCN(CC)S(=O)(=O)c1ccc(OC(C)C)c(NC(=O)C2=COCCO2)c1,n,n,16,n,x,n,n
CCCCc1cc(=O)oc2cc(OCC(=O)N3CCOCC3)ccc12,n,n,n,n,x,n,x
CCCCC(OC(=O)CN1C(=O)COc2ccccc21)C(=O)NC1CCCCC1 (stereo not given),x,x,11,n,x,n,n
N#CCC(=O)N/N=C/c1cc(-c2ccccc2)n(-c2ccc(Cl)cc2)c1-c1ccccc1,x,x,n,n,n,x,x
CCN1CCN(C(=O)Cn2c(=O)sc3ccccc32)CC1,n,n,n,n,n,n,x
CSc1nc(N)nc(SC2C=CCCC2)c1C#N (stereo not given),n,n,5.9,n,n,n,n
Cc1ccc(OCCN2C(=O)NC3(CCc4ccccc4C3)C2=O)cc1 (stereo not given),n,n,7.2,n,n,n,n
O=C(CSc1ccc2nnc(CCNC(=O)c3ccccc3)n2n1)NCCc1ccccc1,n,n,10,n,x,n,n
OCC1OC(Nc2ccccc2C=NO)C(O)C1O (stereo not given),x,x,x,x,x,n,x
SMILES,SR-BI uptake up,SR-BI DiI inh,MIN6 prolif-1,Calb FLC,Ins promoter up,HTR2A ag,MIN6 prolif-2
COc1ccc(OC)c(NC(=O)CCn2cccc2)c1,n,n,7.5,n,n,n,n
Cc1nc(N(C)C)c2sc(=S)n(Cc3ccccc3)c2n1,n,n,n,n,n,n,x
Cc1ccc(-n2c(SCC(=O)N3CCCc4ccccc43)nnc2-c2cccnc2)c(C)c1,n,n,n,n,n,n,x
COc1ccc(CNc2cc(C)ccc2C)c(OC)c1OC,n,n,9.2,n,n,n,n
CCOC(=O)c1c(NC(=O)Cc2cccs2)sc(C(=O)N2CCCCC2)c1C,n,n,9.5,n,n,n,n
CCOc1ccc(/C=N/n2c(SC)nnc2-c2ccccc2)cc1OCC,n,n,8.2,n,n,n,n
O=C(c1cccc([N+](=O)[O-])c1)N1CCCC(C(=O)N2CCc3ccccc3C2)C1 (stereo not given),n,n,6.0,x,x,n,n
COc1ccc(S(=O)(=O)n2c([N+](=O)[O-])cnc2C)cc1OC,n,n,n,n,x,n,x
COCCCn1c(-c2ccc(OC)cc2)nc2c1c(=O)[nH]c(=O)n2Cc1ccccc1,n,n,0.0,n,x,n,n
CCCOc1ccc(/C(O)=C2/C(=O)C(=O)N(CCOC)C2c2cccnc2)cc1 (stereo not given),x,x,n,n,n,x,x
CCCCNC(=S)NNC(=O)c1csc(C)c1CC,n,n,0.0,n,n,n,n
CCOc1ccc2nc(SCC(=O)N3CCCCCC3)c(C#N)cc2c1,n,n,5.3,n,n,n,n
C[C@@H](CO)NC(=O)c1nc[nH]c1C(=O)N[C@H](C)c1ccccc1,x,x,x,x,x,n,x
CC1(C)Oc2ccc(C(=O)NNC(=O)Nc3ccccc3)cc2NC1=O,n,n,n,u,x,n,x
COc1ccc(C(=O)COC(=O)c2cc([N+](=O)[O-])ccc2N2CCOCC2)c(OC)c1,n,u,12.3,n,x,n,n
COc1ccccc1/C=C/C(=O)N1CCN(S(=O)(=O)c2cccs2)CC1,n,n,n,x,x,n,x
COc1cc(C(=O)OCC(=O)NC2CCCCCC2)ccc1OCC(C)C,n,n,11,n,x,n,n
CCOc1ccccc1C(=O)NC(C(=O)OCC(=O)NNC(=O)c1cccs1)C(C)C (stereo not given),x,x,x,x,x,n,x
O=C(NC1=NCCS1)c1ccc(Cl)c(S(=O)(=O)N2CCCCCC2)c1,n,n,n,n,n,n,x
CCOC(=O)C1CCN(C(=O)CCC2CCCC2)CC1,n,n,6.1,n,x,n,n
CCOCC(=O)Nc1nc(-c2ccccc2)c(CC)s1,n,n,n,n,n,n,x
Cc1c(NC(=O)C(C)OC(=O)CCc2c[nH]c3ccccc23)c(=O)n(-c2ccccc2)n1C (stereo not given),n,n,12,n,x,n,n
CCN(C[C@H]1N[C@@](Cc2ccccc2)(C(=O)OC)[C@H]2C(=O)N(Cc3ccccc3)C(=O)[C@@H]12)C(=O)Nc1ccc(C(F)(F)F)cc1,x,x,n,x,x,n,x
CCN1CCN(C(=O)Cn2ncc3ccsc3c2=O)CC1,n,n,9.8,n,n,n,n
C1=C(c2ccccc2)Nc2ncnn2C1c1ccccc1 (stereo not given),n,n,n,n,x,n,x
